From ChEMBL document CHEMBL1154591, “Synthesis and in vitro microbiological evaluation of novel 4-aryl-5-isopropoxycarbonyl-6-methyl-3,4-dihydropyrimidinones” (2010)
≈ marks a conversion by molar mass, not a printed value.

Columns and labels:
Staphylococcus aureus = assay: Antibacterial activity against Staphylococcus aureus after 24 hrs by two fold serial dilution technique; type: functional
Procedure, shortened: (§1)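 Twofold serial broth dilution in nutrient broth. Compounds were taken up in DMSO as 1 mg/ml stocks, and 0.2 ml of stock was added to 1.8 ml of seeded broth for the first dilution, giving six dilutions in all. Seeded broth came from 24 h nutrient agar cultures, with a final inoculum of 10⁵ cfu/ml at pH 7.4 ± 0.2. Tubes were incubated at 37 ± 1 °C, and MIC was read visually after 24 h. Broth-only and solvent controls were included.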

Candida albicans = assay: Antifungal activity against Candida albicans after 72 to 96 hrs by two fold serial dilution technique; type: functional
Procedure, shortened: (§2)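 Twofold serial dilution in Sabouraud's dextrose broth. Compounds were taken up in DMSO as 1 mg/ml stocks, and 0.2 ml of stock was added to 1.8 ml of seeded broth for the first dilution, giving six dilutions. Seeded broth came from 24 h to 7-day Sabouraud's agar slant cultures, with a final inoculum of 1.1–1.5 × 10² cfu/ml. Tubes were incubated at 28 ± 1 °C for 72–96 h, and MIC was read visually. Broth-only and solvent controls were included.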

Salmonella typhi = assay: Antibacterial activity against Salmonella typhi after 24 hrs by two fold serial dilution technique; type: functional, Salmonella enterica subsp. enterica serovar Typhi; settings: Salmonella enterica
Procedure, shortened: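 Twofold serial broth dilution in nutrient broth. Compounds dissolved in DMSO as 1 mg/ml stocks; 0.2 ml added to 1.8 ml seeded broth, then serially diluted to six dilutions. Inoculum from 24 h nutrient agar cultures, final 10⁵ cfu/ml, pH 7.4 ± 0.2. Incubated at 37 ± 1 °C; MIC read visually at 24 h. Seeded-broth and solvent controls; ciprofloxacin standard.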

Klebsiella pneumoniae = assay: Antibacterial activity against Klebsiella pneumoniae after 24 hrs by two fold serial dilution technique; type: functional; procedure, shortened: as §1
Escherichia coli = assay: Antibacterial activity against Escherichia coli after 24 hrs by two fold serial dilution technique; type: functional; procedure, shortened: as §1
Aspergillus flavus = assay: Antifungal activity against Aspergillus flavus after 72 to 96 hrs by two fold serial dilution technique; type: functional; procedure, shortened: as §2
Mucor = assay: Antifungal activity against Mucor after 72 to 96 hrs by two fold serial dilution technique; type: functional; procedure, shortened: as §2
Rhizopus = assay: Antifungal activity against Rhizopus after 72 to 96 hrs by two fold serial dilution technique; type: functional; procedure, shortened: as §2
Pseudomonas aeruginosa = assay: Antibacterial activity against Pseudomonas aeruginosa after 24 hrs by two fold serial dilution technique; type: functional; procedure, shortened: as §1

| Structure (SMILES) | MIC (Staphylococcus aureus) [µg/mL] | MIC (Candida albicans) [µg/mL] | MIC (Salmonella typhi) [µg/mL] | MIC (Klebsiella pneumoniae) [µg/mL] | MIC (Escherichia coli) [µg/mL] | MIC (Aspergillus flavus) [µg/mL] | MIC (Mucor) [µg/mL] | MIC (Rhizopus) [µg/mL] | MIC (Pseudomonas aeruginosa) [µg/mL] |
| --- | --- | --- | --- | --- | --- | --- | --- | --- | --- |
| CC1=C(C(=O)OC(C)C)C(c2ccccc2Cl)NC(=O)N1 (stereo not drawn) | 25 (≈ 81 µM) | 25 (≈ 81 µM) | 25 (≈ 81 µM) | 50 (≈ 162 µM) | 50 (≈ 162 µM) | 100 (≈ 324 µM) | 50 (≈ 162 µM) | 50 (≈ 162 µM) | 25 (≈ 81 µM) |
| CC1=C(C(=O)OC(C)C)C(c2ccccc2)NC(=S)N1 (stereo not drawn) | 50 (≈ 172 µM) | 50 (≈ 172 µM) | 100 (≈ 344 µM) | 100 (≈ 344 µM) | 200 (≈ 689 µM) | 100 (≈ 344 µM) | 50 (≈ 172 µM) | 100 (≈ 344 µM) | 50 (≈ 172 µM) |
| CC1=C(C(=O)OC(C)C)C(c2ccc(C)cc2)NC(=O)N1 (stereo not drawn) | 100 (≈ 347 µM) | 50 (≈ 173 µM) | 100 (≈ 347 µM) | 100 (≈ 347 µM) | 100 (≈ 347 µM) | 200 (≈ 694 µM) | 50 (≈ 173 µM) | 50 (≈ 173 µM) | 50 (≈ 173 µM) |
| O=C(O)c1cn(C2CC2)c2cc(N3CCNCC3)c(F)cc2c1=O [CIPROFLOXACIN] |  |  | 50 (≈ 151 µM) | 25 (≈ 75.4 µM) | 25 (≈ 75.4 µM) |  |  |  |  |
| CC1=C(C(=O)OC(C)C)C(c2ccc([N+](=O)[O-])cc2)NC(=O)N1 (stereo not drawn) | 12.5 (≈ 39.1 µM) | 12.5 (≈ 39.1 µM) | 12.5 (≈ 39.1 µM) | 12.5 (≈ 39.1 µM) | 12.5 (≈ 39.1 µM) | 25 (≈ 78.3 µM) | 12.5 (≈ 39.1 µM) | 12.5 (≈ 39.1 µM) | 12.5 (≈ 39.1 µM) |
| CC1=C(C(=O)OC(C)C)C(c2ccc(Cl)cc2)NC(=O)N1 (stereo not drawn) | 25 (≈ 81 µM) | 25 (≈ 81 µM) | 25 (≈ 81 µM) | 50 (≈ 162 µM) | 50 (≈ 162 µM) | 100 (≈ 324 µM) | 50 (≈ 162 µM) | 25 (≈ 81 µM) | 25 (≈ 81 µM) |
| C[C@@H]1[C@H](O)[C@@H](C)/C=C/C=C/C=C/C=C/C=C/C=C/C=C/[C@H](O[C@@H]2O[C@H](C)[C@@H](O)[C@H](N)[C@@H]2O)C[C@@H]2O[C@](O)(C[C@@H](O)C[C@@H](O)[C@H](O)CC[C@@H](O)C[C@@H](O)CC(=O)O[C@H]1C)C[C@H](O)[C@H]2C(=O)O [AMPHOTERICIN B] |  | 25 (≈ 27.1 µM) |  |  |  | 50 (≈ 54.1 µM) | 50 (≈ 54.1 µM) | 25 (≈ 27.1 µM) |  |
| COc1ccc(C2NC(=O)NC(C)=C2C(=O)OC(C)C)cc1 (stereo not drawn) | 50 (≈ 164 µM) | 50 (≈ 164 µM) | 50 (≈ 164 µM) | 100 (≈ 329 µM) | 100 (≈ 329 µM) | 100 (≈ 329 µM) | 50 (≈ 164 µM) | 50 (≈ 164 µM) | 50 (≈ 164 µM) |
| CC1=C(C(=O)OC(C)C)C(c2ccccc2)NC(=O)N1 (stereo not drawn) | 200 (≈ 729 µM) | 100 (≈ 365 µM) | 200 (≈ 729 µM) | 200 (≈ 729 µM) | 200 (≈ 729 µM) |  | 200 (≈ 729 µM) | 200 (≈ 729 µM) | 100 (≈ 365 µM) |
| CC1=C(C(=O)OC(C)C)C(c2ccc(F)cc2)NC(=O)N1 (stereo not drawn) | 12.5 (≈ 42.8 µM) | 12.5 (≈ 42.8 µM) | 12.5 (≈ 42.8 µM) | 25 (≈ 85.5 µM) | 25 (≈ 85.5 µM) | 25 (≈ 85.5 µM) | 25 (≈ 85.5 µM) | 12.5 (≈ 42.8 µM) | 12.5 (≈ 42.8 µM) |
